Source: ChEMBL document CHEMBL4613267, “Novel Potent Muscarinic Receptor Antagonists: Investigation on the Nature of Lipophilic Substituents in the 5- and/or 6-Positions of the 1,4-Dioxane Nucleus” (J Med Chem, 2020)
Activity calls are given as the source filed them. No cut-off for these calls is given here.

Tests used:
[1] = molecular target: T1, Muscarinic acetylcholine receptor (Mus musculus) (UniProt Q920H4+Q9ERZ4+P12657+P32211+Q9ERZ3); test: Activity at muscarinic receptor in BALB/c mouse MSC assessed as reduction in cell viability at 10^-4M incubated for 24 hrs by Cell-titer 96 aqueous one solution reagent based assay
How it was run: (§1)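 Bone-marrow MSCs from mouse, cultured for 2 weeks, then seeded at 5,000 cells/well in DMEM with 10% heat-inactivated FCS. Exposed to compound at 10–4 to 10–10 M for 24 h, with vehicle (DMSO) and untreated controls. Viability read by MTS reagent (2 h, 5% CO2) as absorbance at 490 nm. Mean ± SEM of four independent experiments.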

[2] = molecular target: T1, Muscarinic acetylcholine receptor (Mus musculus); test: Activity at muscarinic receptor in BALB/c mouse MSC assessed as increase in cell viability at 10^-10M incubated for 24 hrs by Cell-titer 96 aqueous one solution reagent based assay; how it was run: as §1
[3] = molecular target: T1, Muscarinic acetylcholine receptor (Mus musculus); details: BALB/c, 10^-10M
[4] = molecular target: T1, Muscarinic acetylcholine receptor (Mus musculus); test: Antagonist activity at muscarinic receptor in BALB/c mouse MSC assessed as inhibition of carbachol-induced increase in cell viability at 10^-4 to 10^-10M incubated for 24 hrs by Cell-titer 96 aqueous one solution reagent based assay
How it was run: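 Mouse bone-marrow MSCs kept as adherent cultures, with medium changes, for 2 weeks, then plated at 5,000 cells/well in DMEM with 10% HIFCS. Antagonist (10–4 to 10–10 M) given for 1 h, medium replaced, then carbachol 10–10 M for 24 h. Viability read by MTS, 2 h incubation, absorbance 490 nm. Controls were vehicle (DMSO) and untreated cells. Four independent experiments, mean ± SEM.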

[5] = molecular target: T2, Muscarinic acetylcholine receptor M1 (Homo sapiens, UniProt P11229); test: Displacement of [3H]NMS from human recombinant muscarinic receptor M1 expressed in CHO-K1 cell membranes incubated for 2 hrs by scintillation counting method
T2 sequence (P11229 whole entry): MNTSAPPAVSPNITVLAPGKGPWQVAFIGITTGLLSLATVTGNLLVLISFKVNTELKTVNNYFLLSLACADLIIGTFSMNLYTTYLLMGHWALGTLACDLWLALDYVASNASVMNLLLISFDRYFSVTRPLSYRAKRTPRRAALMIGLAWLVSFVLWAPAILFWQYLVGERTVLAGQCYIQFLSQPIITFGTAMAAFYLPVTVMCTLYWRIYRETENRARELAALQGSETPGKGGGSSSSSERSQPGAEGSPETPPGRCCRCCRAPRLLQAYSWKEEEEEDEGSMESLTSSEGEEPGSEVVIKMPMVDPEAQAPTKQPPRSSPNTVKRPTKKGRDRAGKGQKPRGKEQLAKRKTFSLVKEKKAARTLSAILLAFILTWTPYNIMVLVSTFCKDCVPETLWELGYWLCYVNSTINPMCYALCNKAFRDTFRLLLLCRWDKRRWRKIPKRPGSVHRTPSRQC
How it was run: (§2)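 Membranes from CHO-K1 cells stably expressing each human subtype, homogenised in 25 mM sodium phosphate, 5 mM MgCl2, pH 7.4. About 25–70 μg/mL protein incubated with 0.2 nM [3H]NMS and test compound for 2 h at r.t. Nonspecific binding defined with 10 μM atropine. Filtration, then counting. Four-parameter logistic fit gave IC50, converted to Ki. Mean ± S.E.M. of ≥3 experiments in duplicate.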

[6] = molecular target: T3, Muscarinic acetylcholine receptor M2 (Homo sapiens, UniProt P08172); test: Displacement of [3H]NMS from human recombinant muscarinic receptor M2 expressed in CHO-K1 cell membranes incubated for 2 hrs by scintillation counting method; how it was run: as §2
T3 sequence (P08172 whole entry): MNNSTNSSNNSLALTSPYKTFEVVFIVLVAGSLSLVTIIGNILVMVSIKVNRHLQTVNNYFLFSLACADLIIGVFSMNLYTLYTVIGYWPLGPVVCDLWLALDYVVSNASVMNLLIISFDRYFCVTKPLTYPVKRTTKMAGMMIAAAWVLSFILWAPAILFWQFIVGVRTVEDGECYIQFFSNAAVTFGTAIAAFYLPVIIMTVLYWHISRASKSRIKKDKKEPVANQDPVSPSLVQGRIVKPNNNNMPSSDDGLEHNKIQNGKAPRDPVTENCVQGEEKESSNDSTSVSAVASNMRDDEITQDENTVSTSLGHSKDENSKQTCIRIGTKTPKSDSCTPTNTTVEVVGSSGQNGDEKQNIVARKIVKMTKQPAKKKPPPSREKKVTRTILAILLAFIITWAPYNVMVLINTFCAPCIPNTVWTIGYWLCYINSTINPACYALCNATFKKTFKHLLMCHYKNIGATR

[7] = molecular target: Muscarinic acetylcholine receptor M3 (Homo sapiens, UniProt P20309); test: Displacement of [3H]NMS from human recombinant muscarinic receptor M3 expressed in CHO-K1 cell membranes incubated for 2 hrs by scintillation counting method; how it was run: as §2
Muscarinic acetylcholine receptor M3, sequence (P20309 whole entry): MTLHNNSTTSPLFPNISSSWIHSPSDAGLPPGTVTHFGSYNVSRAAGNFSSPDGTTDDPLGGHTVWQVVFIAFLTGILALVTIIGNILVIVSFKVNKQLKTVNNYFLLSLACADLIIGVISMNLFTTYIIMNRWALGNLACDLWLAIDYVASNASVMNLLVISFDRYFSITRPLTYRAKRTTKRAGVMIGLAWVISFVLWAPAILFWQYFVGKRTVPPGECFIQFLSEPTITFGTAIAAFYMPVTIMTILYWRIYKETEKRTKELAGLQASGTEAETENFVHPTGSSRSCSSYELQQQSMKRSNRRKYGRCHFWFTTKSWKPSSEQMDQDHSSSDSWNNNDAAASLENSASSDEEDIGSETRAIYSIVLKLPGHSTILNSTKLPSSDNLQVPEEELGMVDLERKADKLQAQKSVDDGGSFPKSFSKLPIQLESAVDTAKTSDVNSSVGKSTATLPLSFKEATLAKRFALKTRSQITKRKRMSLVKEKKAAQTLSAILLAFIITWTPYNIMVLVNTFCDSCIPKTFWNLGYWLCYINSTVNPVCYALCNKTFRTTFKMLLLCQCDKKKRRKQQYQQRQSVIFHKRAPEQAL

[8] = molecular target: T4, Muscarinic acetylcholine receptor M4 (Homo sapiens, UniProt P08173); test: Displacement of [3H]NMS from human recombinant muscarinic receptor M4 expressed in CHO-K1 cell membranes incubated for 2 hrs by scintillation counting method
T4 sequence (P08173 whole entry): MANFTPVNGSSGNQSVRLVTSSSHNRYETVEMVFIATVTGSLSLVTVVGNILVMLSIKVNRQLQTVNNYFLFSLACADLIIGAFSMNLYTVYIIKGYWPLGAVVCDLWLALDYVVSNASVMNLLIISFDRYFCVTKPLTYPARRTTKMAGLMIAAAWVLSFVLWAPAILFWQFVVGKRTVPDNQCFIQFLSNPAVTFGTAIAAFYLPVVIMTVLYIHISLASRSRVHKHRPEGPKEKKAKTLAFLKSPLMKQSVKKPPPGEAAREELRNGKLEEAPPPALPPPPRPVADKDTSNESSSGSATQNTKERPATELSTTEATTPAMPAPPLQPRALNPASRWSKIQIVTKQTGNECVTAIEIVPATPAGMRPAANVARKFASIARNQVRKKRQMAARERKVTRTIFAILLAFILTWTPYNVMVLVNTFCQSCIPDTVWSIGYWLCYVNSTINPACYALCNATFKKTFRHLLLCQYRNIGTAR
How it was run: (§3)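 CHO-K1 membranes stably expressing hM4 or hM5, at about 25–70 μg/mL protein, in 25 mM sodium phosphate with 5 mM MgCl2, pH 7.4. Competition with 0.2 nM [3H]NMS for 2 h at r.t.; nonspecific binding defined with 10 μM atropine. Filtration, then scintillation counting. IC50 from four-parameter logistic fit, converted to Ki. Mean ± S.E.M. of ≥3 experiments, each in duplicate.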

[9] = molecular target: T5, Muscarinic acetylcholine receptor M5 (Homo sapiens, UniProt P08912); test: Displacement of [3H]NMS from human recombinant muscarinic receptor M5 expressed in CHO-K1 cell membranes incubated for 2 hrs by scintillation counting method; how it was run: as §3
T5 sequence (P08912 whole entry): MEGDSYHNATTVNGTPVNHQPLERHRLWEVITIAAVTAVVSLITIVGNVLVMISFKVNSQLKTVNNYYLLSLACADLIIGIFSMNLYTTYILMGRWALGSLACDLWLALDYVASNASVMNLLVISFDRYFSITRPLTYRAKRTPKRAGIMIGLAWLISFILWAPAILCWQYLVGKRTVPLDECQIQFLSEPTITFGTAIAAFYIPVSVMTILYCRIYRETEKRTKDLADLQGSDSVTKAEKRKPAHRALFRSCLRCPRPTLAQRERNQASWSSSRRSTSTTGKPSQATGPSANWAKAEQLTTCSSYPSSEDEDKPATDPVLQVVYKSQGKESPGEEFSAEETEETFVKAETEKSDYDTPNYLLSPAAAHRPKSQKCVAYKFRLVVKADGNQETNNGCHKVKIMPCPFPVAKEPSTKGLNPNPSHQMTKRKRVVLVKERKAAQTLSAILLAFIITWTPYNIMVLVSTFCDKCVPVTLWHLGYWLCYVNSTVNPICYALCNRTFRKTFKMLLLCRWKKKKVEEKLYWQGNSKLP

Compound	Activity [1]	Activity [2]	inhibition [3]	inhibition [4]	Ki [5]	Ki [6]	Ki [7]	Ki [8]	Ki [9]
CN1[C@@H]2CC[C@H]1C[C@@H](OC(=O)C(CO)c1ccccc1)C2 (stereo partly specified)	Active	Active	Active	–	–	–	–	–	–
C[N+](C)(C)C[C@@H]1COC[C@](c2ccccc2)(C2CCCCC2)O1 (relative stereo)	Active	Active	–	Active	–	–	–	–	–
O=C(O[C@H]1C[C@H]2CC[C@@H](C1)[N+]21CCCC1)C(O)(c1ccccc1)c1ccccc1 [TROSPIUM CHLORIDE]	–	–	–	–	3.47 nM	1.15 nM	1.02 nM	1.45 nM	6.03 nM
